Data from ChEMBL document CHEMBL4373666, “Piperidine carbamate peptidomimetic inhibitors of the serine proteases HGFA, matriptase and hepsin” (Medchemcomm, 2019).

Assays:
[1] = target: Prothrombin (Homo sapiens, UniProt P00734); assay: Inhibition of recombinant thrombin (unknown origin) using D-Phe-Pip-Arg-pNA as substrate preincubated for 30 mins followed by substrate addition by chromogenic assay
[2] = target: T1, Hepatocyte growth factor activator serine protease (Homo sapiens, UniProt Q04756); assay: Inhibition of recombinant HGFA serine protease domain (unknown origin) using Boc-QLR-AMC as substrate preincubated for 30 mins followed by substrate addition by fluorescence based assay
T1 sequence (Q04756 whole entry): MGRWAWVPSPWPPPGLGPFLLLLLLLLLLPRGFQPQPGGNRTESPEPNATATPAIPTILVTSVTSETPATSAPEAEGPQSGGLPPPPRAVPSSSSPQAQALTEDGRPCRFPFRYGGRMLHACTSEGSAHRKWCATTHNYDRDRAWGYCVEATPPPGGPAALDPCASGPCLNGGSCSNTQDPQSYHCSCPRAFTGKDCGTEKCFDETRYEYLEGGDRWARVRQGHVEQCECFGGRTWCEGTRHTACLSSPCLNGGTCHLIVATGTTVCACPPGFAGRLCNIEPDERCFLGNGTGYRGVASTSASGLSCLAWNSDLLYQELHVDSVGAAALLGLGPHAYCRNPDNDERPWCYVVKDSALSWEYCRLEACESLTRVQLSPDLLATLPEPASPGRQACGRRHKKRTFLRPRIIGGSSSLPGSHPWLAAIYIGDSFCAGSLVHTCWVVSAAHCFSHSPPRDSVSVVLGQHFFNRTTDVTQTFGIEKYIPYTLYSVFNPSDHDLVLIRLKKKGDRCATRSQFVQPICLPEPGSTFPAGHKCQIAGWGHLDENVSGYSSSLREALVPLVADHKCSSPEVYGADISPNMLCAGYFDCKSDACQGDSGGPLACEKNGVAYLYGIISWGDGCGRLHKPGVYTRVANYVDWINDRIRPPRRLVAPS
Procedure, shortened: (§1)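 Fluorogenic kinetic protease assay: Boc-QLR-AMC substrate for HGFA, Boc-QAR-AMC for hepsin. Each inhibitor was tested at eleven concentrations, pre-incubated with the protease, and then substrate was added. Release of fluorescent product was followed kinetically over one hour, and IC50 was taken from the concentration-dependent inhibition of proteolysis.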

[3] = target: Serine protease hepsin (Homo sapiens, UniProt P05981); assay: Inhibition of recombinant human C-terminal 10-His tagged hepsin (Arg45 to Leu417) expressed in mouse myeloma cells using Boc-QAR-AMC as substrate preincubated for 30 mins followed by substrate addition by fluorescence based assay; procedure, shortened: as §1
[4] = target: T2, Suppressor of tumorigenicity 14 protein (Homo sapiens, UniProt Q9Y5Y6); assay: Inhibition of recombinant human N-terminal met-His6-tagged matriptase catalytic domain (Gly596 to Val855 residues) expressed in Escherichia coli using Boc-QAR-AMC as substrate preincubated for 30 mins followed by substrate addition by fluorescence based assay
T2 sequence (Q9Y5Y6 whole entry): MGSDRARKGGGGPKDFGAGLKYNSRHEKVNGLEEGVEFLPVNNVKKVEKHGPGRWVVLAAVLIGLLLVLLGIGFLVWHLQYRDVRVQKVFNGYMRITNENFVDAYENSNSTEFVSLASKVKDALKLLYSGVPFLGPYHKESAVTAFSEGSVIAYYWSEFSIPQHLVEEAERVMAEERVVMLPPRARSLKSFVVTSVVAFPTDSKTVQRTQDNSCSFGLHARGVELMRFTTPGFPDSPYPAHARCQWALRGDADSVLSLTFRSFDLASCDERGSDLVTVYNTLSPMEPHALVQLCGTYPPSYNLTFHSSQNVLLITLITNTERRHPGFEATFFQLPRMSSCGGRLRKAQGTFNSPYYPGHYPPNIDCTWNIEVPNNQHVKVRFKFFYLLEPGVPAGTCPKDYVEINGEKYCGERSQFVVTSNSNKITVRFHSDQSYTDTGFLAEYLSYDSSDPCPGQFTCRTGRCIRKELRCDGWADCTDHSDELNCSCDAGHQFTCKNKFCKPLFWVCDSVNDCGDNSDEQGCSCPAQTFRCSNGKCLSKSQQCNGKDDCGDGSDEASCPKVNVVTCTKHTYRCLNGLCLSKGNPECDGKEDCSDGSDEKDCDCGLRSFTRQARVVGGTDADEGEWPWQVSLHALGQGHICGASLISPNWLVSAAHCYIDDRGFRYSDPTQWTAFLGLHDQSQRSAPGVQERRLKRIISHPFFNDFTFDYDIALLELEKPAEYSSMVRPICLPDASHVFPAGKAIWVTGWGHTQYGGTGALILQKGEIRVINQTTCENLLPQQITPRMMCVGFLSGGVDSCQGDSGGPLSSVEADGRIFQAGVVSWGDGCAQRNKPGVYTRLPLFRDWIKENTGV

[5] = target: Coagulation factor X (Homo sapiens, UniProt P00742); assay: Inhibition of recombinant factor Xa (unknown origin) using Bz-Ile-Glu-Gly-Arg-pNA as substrate preincubated for 30 mins followed by substrate addition by chromogenic assay
Coagulation factor X, sequence (P00742 41-179 limits assumed): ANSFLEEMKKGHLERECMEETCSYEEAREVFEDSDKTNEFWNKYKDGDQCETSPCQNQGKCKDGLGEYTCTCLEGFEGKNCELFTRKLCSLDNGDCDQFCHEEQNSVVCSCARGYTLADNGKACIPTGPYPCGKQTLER
Coagulation factor X, sequence (P00742 235-488 limits assumed): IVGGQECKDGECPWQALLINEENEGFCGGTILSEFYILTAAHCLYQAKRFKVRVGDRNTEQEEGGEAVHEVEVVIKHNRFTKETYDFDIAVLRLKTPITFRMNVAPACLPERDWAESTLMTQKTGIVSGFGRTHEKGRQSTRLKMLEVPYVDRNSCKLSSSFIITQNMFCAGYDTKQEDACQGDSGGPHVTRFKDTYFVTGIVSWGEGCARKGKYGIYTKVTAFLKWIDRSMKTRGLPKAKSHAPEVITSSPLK

Serine protease hepsin, sequence (P05981 1-162 limits assumed): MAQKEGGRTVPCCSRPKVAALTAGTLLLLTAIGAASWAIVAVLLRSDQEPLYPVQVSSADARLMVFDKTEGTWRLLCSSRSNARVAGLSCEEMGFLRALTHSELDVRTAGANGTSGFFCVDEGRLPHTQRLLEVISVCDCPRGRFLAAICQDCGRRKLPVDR
Serine protease hepsin, sequence (P05981 163-417 limits assumed): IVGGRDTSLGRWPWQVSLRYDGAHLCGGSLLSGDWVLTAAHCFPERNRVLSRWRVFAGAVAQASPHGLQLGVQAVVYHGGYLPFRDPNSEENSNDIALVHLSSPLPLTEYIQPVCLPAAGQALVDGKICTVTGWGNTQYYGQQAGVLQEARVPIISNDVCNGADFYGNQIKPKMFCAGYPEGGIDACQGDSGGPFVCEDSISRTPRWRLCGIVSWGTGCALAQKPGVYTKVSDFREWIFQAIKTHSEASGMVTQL

SMILES	IC50 [1]	IC50 [2]	IC50 [3]	IC50 [4]	IC50 [5]
CC(=O)N[C@@H](CO)C(=O)N[C@@H](CCCCN)C(=O)N[C@@H](CC(C)C)C(=O)N[C@@H](CCCNC(=N)N)C(=O)c1nc2ccccc2s1	> 20 µM	–	–	–	–
CC(=O)N1CCC(CCc2ccccc2)(OC(=O)N[C@@H](CC(C)C)C(=O)N[C@@H](CCCNC(=N)N)C(=O)c2nc3ccccc3s2)CC1	–	> 20 µM	–	–	–
N=C(N)c1cccc(C[C@H](NS(=O)(=O)c2ccc3ccccc3c2)C(=O)N2CCN(C(=O)NCc3ccc(Br)cc3)CC2)c1	–	30 µM	0.09 µM	8.4 µM	–
CCS(=O)(=O)N1CCC(OC(=O)N[C@@H](CC(C)C)C(=O)N[C@@H](CCCNC(=N)N)C(=O)c2nc3ccccc3s2)CC1	> 20 µM	> 20 µM	–	–	> 20 µM
CC(C)c1cc(C(C)C)c(S(=O)(=O)N[C@@H](Cc2cccc(C(=N)N)c2)C(=O)N2CCN(C(=O)C3CCNCC3)CC2)c(C(C)C)c1	–	11 µM	14 µM	–	–
N=C(N)NCCC[C@H](NC(=O)[C@H](CC1CCCCC1)NC(=O)OC1(c2ccccc2)CCNCC1)C(=O)c1nc2ccccc2s1	> 20 µM	> 20 µM	–	–	–
CC(=O)N1CCC(OC(=O)N[C@@H](CC(C)C)C(=O)N[C@@H](CCCNC(=N)N)C(=O)c2nc3ccccc3s2)CC1	–	> 20 µM	–	–	–
CC(C)C[C@H](NC(=O)OC1CCN(S(=O)(=O)c2ccc([N+](=O)[O-])cc2[N+](=O)[O-])CC1)C(=O)N[C@@H](CCCNC(=N)N)C(=O)c1nc2ccccc2s1	–	> 20 µM	–	–	–
CC(C)C[C@H](NC(=O)OC1CCN(S(=O)(=O)c2cccc(F)c2)CC1)C(=O)N[C@@H](CCCNC(=N)N)C(=O)c1nc2ccccc2s1	–	> 20 µM	–	–	–
CC(=O)N[C@@H](CCCCN)C(=O)N[C@@H](CCC(N)=O)C(=O)N[C@@H](CC(C)C)C(=O)N[C@@H](CCCNC(=N)N)C(=O)c1nc2ccccc2s1	> 20 µM	–	–	–	–
CC(C)C[C@H](NC(=O)OC1CCN(S(=O)(=O)c2ccccc2)CC1)C(=O)N[C@@H](CCCNC(=N)N)C(=O)c1nc2ccccc2s1	> 20 µM	–	–	–	> 20 µM
CC(C)C[C@H](NC(=O)OC(c1ccccc1)C1CCNCC1)C(=O)N[C@@H](CCCNC(=N)N)C(=O)c1nc2ccccc2s1 (some centres not stated)	> 20 µM	–	–	–	> 20 µM
CC(C)C[C@H](NC(=O)OC1(Cc2ccccc2)CCNCC1)C(=O)N[C@@H](CCCNC(=N)N)C(=O)c1nc2ccccc2s1	> 20 µM	1.2 µM	0.0006 µM	0.03 µM	6.5 µM
CC(C)C[C@H](NC(=O)OC1(c2ccccc2)CCNCC1)C(=O)N[C@@H](CCCNC(=N)N)C(=O)c1nc2ccccc2s1	> 20 µM	–	–	–	–
Cc1cc(C)c(S(=O)(=O)N2CCC(OC(=O)N[C@@H](CC(C)C)C(=O)N[C@@H](CCCNC(=N)N)C(=O)c3nc4ccccc4s3)CC2)c(C)c1	–	–	–	> 20 µM	–
CC1CN(CC2CCN(Cc3ccccc3)CC2)C(=O)N(c2cccc(C(=N)N)c2)C1 (configuration not stated)	11.6 µM	20 µM	1.9 µM	3.2 µM	0.38 µM
